Data from ChEMBL document CHEMBL4765345, “Design, synthesis, and biological evaluation of dual targeting inhibitors of histone deacetylase 6/8 and bromodomain BRPF1” (Eur J Med Chem, 2020).

Legend:
THP-1 [1] = test: Antiproliferative activity against human THP-1 assessed as reduction in cell growth at 100 uM by CellTiter-non radioactive cell proliferation assay; format: functional
HL-60 [2] = test: Antiproliferative activity against human HL60 assessed as reduction in cell growth at 4 uM by CellTiter-non radioactive cell proliferation assay; format: functional
Outline: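 HL60 cells plated at 5000 per well and given inhibitor or DMSO vehicle immediately. Compounds diluted from 200x DMSO stocks; three replicates per concentration. Growth read by CellTiter 96 Aqueous (MTS) assay. GI50 is the concentration cutting metabolically active cells by 50% versus DMSO control, taken from absorbance against log concentration.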

Histone deacetylase 1 [3] = molecular target: T1, Histone deacetylase 1 (Homo sapiens, UniProt Q13547); test: Inhibition of recombinant human HDAC1 at 1 uM using Z-(Ac)Lys-AMC as substrate after 90 mins by fluorescence based micro plate assay
Outline: (§1)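 Recombinant human HDAC1 or HDAC6 incubated 90 min at 37 °C with 10.5 μM ZMAL (Z-(Ac)Lys-AMC) and increasing inhibitor concentrations, using a homogeneous fluorescence assay. Fluorescence read at Ex 390/Em 460 nm.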

[4] = molecular target: T2, Protein deacetylase HDAC6 (Homo sapiens) (UniProt Q9UBN7); test: Inhibition of recombinant human HDAC6 at 10 uM using Z-(Ac)Lys-AMC as substrate after 90 mins by fluorescence based micro plate assay; outline: as §1
T2 sequence (whole entry): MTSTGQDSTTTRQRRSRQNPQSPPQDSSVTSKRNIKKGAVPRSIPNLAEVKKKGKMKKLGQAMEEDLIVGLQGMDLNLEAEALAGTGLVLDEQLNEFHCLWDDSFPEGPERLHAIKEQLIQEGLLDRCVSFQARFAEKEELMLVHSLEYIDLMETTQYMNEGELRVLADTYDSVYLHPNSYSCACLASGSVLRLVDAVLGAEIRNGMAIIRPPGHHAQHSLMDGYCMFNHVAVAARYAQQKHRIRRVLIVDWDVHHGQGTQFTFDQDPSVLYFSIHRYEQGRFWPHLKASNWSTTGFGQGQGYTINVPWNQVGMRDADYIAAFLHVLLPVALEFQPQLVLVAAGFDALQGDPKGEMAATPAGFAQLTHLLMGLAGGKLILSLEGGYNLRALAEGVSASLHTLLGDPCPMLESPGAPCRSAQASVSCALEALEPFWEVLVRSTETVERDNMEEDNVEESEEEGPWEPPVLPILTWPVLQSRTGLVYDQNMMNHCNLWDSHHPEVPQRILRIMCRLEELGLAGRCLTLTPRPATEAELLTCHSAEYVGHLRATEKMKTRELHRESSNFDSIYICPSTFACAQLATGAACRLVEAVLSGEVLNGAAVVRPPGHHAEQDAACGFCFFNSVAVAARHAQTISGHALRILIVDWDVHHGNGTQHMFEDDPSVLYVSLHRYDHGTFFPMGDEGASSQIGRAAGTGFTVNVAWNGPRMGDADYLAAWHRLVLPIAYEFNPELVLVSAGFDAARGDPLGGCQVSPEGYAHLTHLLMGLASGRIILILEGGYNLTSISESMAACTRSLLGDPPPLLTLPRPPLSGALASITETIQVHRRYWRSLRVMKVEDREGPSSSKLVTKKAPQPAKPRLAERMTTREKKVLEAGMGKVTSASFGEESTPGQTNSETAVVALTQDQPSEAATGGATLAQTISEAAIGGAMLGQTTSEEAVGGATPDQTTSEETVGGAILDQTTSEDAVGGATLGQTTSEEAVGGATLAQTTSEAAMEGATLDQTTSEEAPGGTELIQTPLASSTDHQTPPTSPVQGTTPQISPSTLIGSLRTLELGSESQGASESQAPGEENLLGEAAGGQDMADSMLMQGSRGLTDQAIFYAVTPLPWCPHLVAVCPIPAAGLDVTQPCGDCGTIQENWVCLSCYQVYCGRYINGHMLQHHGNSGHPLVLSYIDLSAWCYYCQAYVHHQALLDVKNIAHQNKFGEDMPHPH

HL-60 [5] = test: Antiproliferative activity against human HL60 assessed as reduction in cell growth at 100 uM by CellTiter-non radioactive cell proliferation assay; format: functional
THP-1 [6] = test: Antiproliferative activity against human THP-1 assessed as reduction in cell growth at 1 uM by CellTiter-non radioactive cell proliferation assay; format: functional
[7] = molecular target: T2, Protein deacetylase HDAC6 (Homo sapiens); test: Inhibition of recombinant human HDAC6 at 1 uM using Z-(Ac)Lys-AMC as substrate after 90 mins by fluorescence based micro plate assay; outline: as §1
Histone deacetylase 8 = molecular target: T3, Histone deacetylase 8 (Homo sapiens, UniProt Q9BY41); test: Inhibition of human recombinant HDAC8 using H2N-Arg-His-Lys(Ac)-Lys(Ac)-AMC as substrate after 90 mins by fluorescence based micro plate assay
T3 sequence (Q9BY41 whole entry): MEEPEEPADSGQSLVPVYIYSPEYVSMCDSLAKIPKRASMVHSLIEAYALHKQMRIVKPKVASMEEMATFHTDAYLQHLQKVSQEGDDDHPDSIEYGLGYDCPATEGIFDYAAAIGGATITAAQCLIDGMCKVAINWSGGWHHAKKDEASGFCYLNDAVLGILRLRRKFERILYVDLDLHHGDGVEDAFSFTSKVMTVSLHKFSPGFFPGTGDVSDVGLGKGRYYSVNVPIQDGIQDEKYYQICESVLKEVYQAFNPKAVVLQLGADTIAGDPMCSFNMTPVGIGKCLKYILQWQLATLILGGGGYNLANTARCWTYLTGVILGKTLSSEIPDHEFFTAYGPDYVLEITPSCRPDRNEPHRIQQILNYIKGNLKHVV

Histone deacetylase 1 [8] = molecular target: T1, Histone deacetylase 1; test: Inhibition of recombinant human HDAC1 at 10 uM using Z-(Ac)Lys-AMC as substrate after 90 mins by fluorescence based micro plate assay; outline: as §1
HL-60 [9] = test: Antiproliferative activity against human HL60 assessed as reduction in cell growth at 20 uM by CellTiter-non radioactive cell proliferation assay; format: functional
THP-1 [10] = test: Antiproliferative activity against human THP-1 assessed as reduction in cell growth at 20 uM by CellTiter-non radioactive cell proliferation assay; format: functional
[11] = molecular target: T4, Protein deacetylase HDAC6 (Homo sapiens, UniProt Q9UBN7); test: Inhibition of recombinant human HDAC6 using Z-(Ac)Lys-AMC as substrate after 90 mins by fluorescence based micro plate assay; outline: as §1
T4 sequence (Q9UBN7 whole entry): T2 sequence (whole entry)

Peregrin = molecular target: T5, Peregrin (Homo sapiens, UniProt P55201); test: Binding affinity to BRPF1 (unknown origin) by Isothermal titration calorimetry; conditions: read-out: Kd
T5 sequence (P55201 whole entry): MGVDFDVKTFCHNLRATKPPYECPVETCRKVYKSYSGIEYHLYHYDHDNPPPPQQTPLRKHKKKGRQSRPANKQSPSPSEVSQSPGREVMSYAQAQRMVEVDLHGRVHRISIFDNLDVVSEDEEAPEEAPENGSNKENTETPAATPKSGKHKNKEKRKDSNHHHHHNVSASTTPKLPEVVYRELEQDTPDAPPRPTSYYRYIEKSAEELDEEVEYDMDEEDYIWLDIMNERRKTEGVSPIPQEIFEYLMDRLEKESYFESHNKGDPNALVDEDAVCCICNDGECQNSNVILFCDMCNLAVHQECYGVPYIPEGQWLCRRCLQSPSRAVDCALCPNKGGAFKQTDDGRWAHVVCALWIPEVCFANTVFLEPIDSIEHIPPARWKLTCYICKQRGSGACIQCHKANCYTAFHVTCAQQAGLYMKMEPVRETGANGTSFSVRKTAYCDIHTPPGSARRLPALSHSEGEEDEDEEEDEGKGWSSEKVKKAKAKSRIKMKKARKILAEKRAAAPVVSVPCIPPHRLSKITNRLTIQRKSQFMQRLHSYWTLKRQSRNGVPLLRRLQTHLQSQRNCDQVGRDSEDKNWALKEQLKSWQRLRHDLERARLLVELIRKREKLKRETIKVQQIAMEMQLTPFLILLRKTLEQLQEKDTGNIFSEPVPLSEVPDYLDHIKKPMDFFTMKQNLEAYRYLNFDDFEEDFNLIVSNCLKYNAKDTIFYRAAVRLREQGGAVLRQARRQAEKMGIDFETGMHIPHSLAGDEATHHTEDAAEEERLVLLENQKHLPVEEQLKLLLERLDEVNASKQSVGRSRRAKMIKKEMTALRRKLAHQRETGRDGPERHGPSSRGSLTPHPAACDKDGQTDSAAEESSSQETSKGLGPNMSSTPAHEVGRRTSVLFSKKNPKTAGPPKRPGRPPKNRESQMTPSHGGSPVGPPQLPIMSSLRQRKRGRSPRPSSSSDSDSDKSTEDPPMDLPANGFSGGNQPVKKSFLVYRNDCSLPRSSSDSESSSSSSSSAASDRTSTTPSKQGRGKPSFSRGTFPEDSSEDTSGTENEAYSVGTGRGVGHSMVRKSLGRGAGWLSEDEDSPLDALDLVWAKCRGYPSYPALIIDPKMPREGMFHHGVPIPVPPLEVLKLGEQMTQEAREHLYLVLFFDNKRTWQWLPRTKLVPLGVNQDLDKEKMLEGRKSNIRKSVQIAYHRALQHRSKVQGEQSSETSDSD
Outline: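 Isothermal titration calorimetry with recombinant BRPF1 (200–400 μM) in the injection syringe titrated into ligand (20–40 μM) in the sample cell. Kd was fitted from the titrations and reported with its P99 interval.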

Histone deacetylase 1 [12] = molecular target: T1, Histone deacetylase 1; test: Inhibition of recombinant human HDAC1 using Z-(Ac)Lys-AMC as substrate after 90 mins by fluorescence based micro plate assay; outline: as §1
HL-60 [13] = test: Antiproliferative activity against human HL60 assessed as reduction in cell growth at 1 uM by CellTiter-non radioactive cell proliferation assay; format: functional

T1 sequence (Q13547 whole entry): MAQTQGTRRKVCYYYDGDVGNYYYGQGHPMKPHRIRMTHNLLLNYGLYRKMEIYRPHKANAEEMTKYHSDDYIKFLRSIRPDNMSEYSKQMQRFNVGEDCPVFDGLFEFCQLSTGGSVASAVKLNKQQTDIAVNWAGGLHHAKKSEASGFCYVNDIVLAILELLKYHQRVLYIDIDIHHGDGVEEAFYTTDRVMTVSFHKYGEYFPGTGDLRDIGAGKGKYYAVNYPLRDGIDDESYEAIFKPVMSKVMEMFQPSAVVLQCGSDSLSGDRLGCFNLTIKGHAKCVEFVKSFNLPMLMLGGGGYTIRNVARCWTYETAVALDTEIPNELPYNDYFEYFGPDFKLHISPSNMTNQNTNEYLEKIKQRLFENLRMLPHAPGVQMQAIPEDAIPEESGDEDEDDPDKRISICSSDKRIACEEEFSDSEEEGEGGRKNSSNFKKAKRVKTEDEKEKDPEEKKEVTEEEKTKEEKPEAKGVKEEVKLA

Structure (SMILES)	inhibition at 100 µM (THP-1 [1]) [%]	inhibition at 4 µM (HL-60 [2]) [%]	inhibition (Histone deacetylase 1 [3]) [%]	inhibition [4] [%]	inhibition at 100 µM (HL-60 [5]) [%]	inhibition at 1 µM (THP-1 [6]) [%]	inhibition [7] [%]	IC50 (Histone deacetylase 8) [nM]	inhibition (Histone deacetylase 1 [8]) [%]	inhibition at 20 µM (HL-60 [9]) [%]	inhibition at 20 µM (THP-1 [10]) [%]	IC50 [11] [nM]	Kd (Peregrin) [nM]	IC50 (Histone deacetylase 1 [12]) [µM]	inhibition at 1 µM (HL-60 [13]) [%]
COc1ccc(C(=O)NO)cc1CS(=O)(=O)Nc1ccc2c(c1)cc(C)c(=O)n2C	0	0	4	63	0	0	14	158	29	0	0				
COc1ccc(C(=O)NO)cc1C(=O)Nc1ccc2c(c1)cc(C)c(=O)n2C								65				709	857	6.9	
COc1ccc(C(=O)NOCc2ccc(OC(C)=O)cc2)cc1S(=O)(=O)Nc1ccc2c(c1)cc(C)c(=O)n2C	27				95					0	3				0
Cc1cc2cc(NCc3cc(C(=O)NO)ccc3Cl)ccc2n(C)c1=O				84			28	3190	20						
COc1ccc(C(=O)NOCc2ccccc2)cc1S(=O)(=O)Nc1ccc2c(c1)cc(C)c(=O)n2C					13						20				2
Cc1cc2cc(NC(=O)c3cc(C(=O)NO)ccc3Cl)ccc2n(C)c1=O								113							
COC(=O)c1ccc(CS(=O)(=O)Nc2ccc3c(c2)cc(C)c(=O)n3C)cc1	93				78	0				14	9				15
Cc1cc2cc(NS(=O)(=O)Cc3ccc(C(=O)NOCc4ccc(O)cc4)cc3)ccc2n(C)c1=O	91					0					1				
Cc1cc2cc(NS(=O)(=O)Cc3cccc(C(=O)NO)c3)ccc2n(C)c1=O	0	0	2	33	0	0	3	465	26	0	0				
COC(=O)c1ccc(S(=O)(=O)Nc2ccc3c(c2)cc(C)c(=O)n3C)cc1	95				68	0				22	85				5
COc1ccc(C(=O)NO)cc1CNc1ccc2c(c1)cc(C)c(=O)n2C				68			40	555	31						
COc1cc(C(=O)NO)ccc1CS(=O)(=O)Nc1ccc2c(c1)cc(C)c(=O)n2C		0	11	46	0		15	231	29	0	0		1580		
